Assay results reported in ChEMBL document CHEMBL5104206, “Oleic amide derivatives as small molecule stimulators of the human proteasome's core particle” (RSC Med Chem, 2022).
The source made the active and inactive calls. The rule behind the calls is not given here.

Tests used:
[1] = target: T1, 20S proteasome (Homo sapiens) (UniProt P49721+P20618+P28074+P28062+P28065+P28072+P25786+P25787+P25788+P25789+P28066+P60900+O14818+Q8TAA3+P40306+A5LHX3+P49720+P28070+Q99436); assay: Stimulation of human 20S proteasome assessed as increase in proteasome activity at 25 uM and measured upto 60 mins using FRET peptide as substrate by FRET assay relative to control; type: protein-complex assay; details: filed as activator
Outline: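 Purified 20S CP (5 nM) with 20 µM FRET peptide reporter in Tris-HCl (50 mM, pH 7.63), 2% DMSO, 25 µL. Controls were reporter alone and basal enzyme with DMSO, in triplicate. Read at 37 °C, ex 335/em 493 nm, every 2 min for 60 min. Rate taken as slope of linear portion.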

[2] = target: T1, 20S proteasome (Homo sapiens); assay: Activation of human 20S proteasome mediated degradation of alpha-synuclein assessed as amount of alpha-synuclein remaining at 25 uM and incubated for 2 hrs by Coomassie staining based SDS-PAGE analysis; type: protein-complex assay; details: filed as activator
Outline: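 Human 20S CP (5 nM final) with α-Syn monomer (400 ng) in Tris-HCl (50 mM, pH 7.6), 2% DMSO, 18 µL total, 2 h at 37 °C, triplicate. Mixed on ice before incubation. Stopped in SDS loading buffer at 95 °C 5 min. Run on 4–15% SDS-PAGE, Coomassie stained, band intensity normalized to α-Syn without 20S CP.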

[3] = test system: HEK-293T; assay: Cytotoxicity against human HEK-293T cells assessed as reduction in cell viability at 6.25 to 25 uM incubated for 24 hrs by CellTiter Glo viability assay; type: toxicity, cell-based; details: dose 6.25-25 µM
Outline: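 HEK-293T seeded at 5000 cells/well, attached overnight, medium refreshed. Compound in DMSO added in triplicate, 1% final DMSO, 24 h. Plate equilibrated to room temperature 30 min before CellTiter-Glo reagent, shaken 10 min, signal stabilized 10 min. Luminescence read.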

[4] = target: T2, Proteasome Macropain subunit MB1 (Homo sapiens) (UniProt P28074); assay: Stimulation of human 20S proteasome beta 5 subunit in human HEK-293T cells assessed as increase in proteasome activity at 6.25 to 25 uM preincubated for 2 hrs followed by Me4BodipyFL-Ahx3Leu3VS proteasome probe addition and measured after 1 hrs by SDS-PAGE analysis; type: cell-based; details: filed as activator, dose 6.25-25 µM
T2 sequence (whole entry): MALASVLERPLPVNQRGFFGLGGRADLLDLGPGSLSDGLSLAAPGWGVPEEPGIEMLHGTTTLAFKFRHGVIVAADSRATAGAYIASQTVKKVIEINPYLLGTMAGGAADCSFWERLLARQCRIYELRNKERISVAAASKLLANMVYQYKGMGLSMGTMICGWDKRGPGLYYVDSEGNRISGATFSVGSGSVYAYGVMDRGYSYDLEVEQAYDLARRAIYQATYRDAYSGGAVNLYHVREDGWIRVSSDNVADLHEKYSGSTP
Outline: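 Treated 2 h in fresh medium, DMSO control 0.5%, then 1 µM Me4BodipyFL-Ahx3Leu3VS probe added. Cells lysed in M-PER with protease inhibitors. 50 µg protein run on 4–15% SDS-PAGE, in-gel fluorescence scanned at 488 nm. Band densities quantified, triplicate.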

Compound | Activity [1] | also measured
CCCCCCCC/C=C\CCCCCCCC(=O)NC | 132% | 
CCCCCCCC/C=C\CCCCCCCC(=O)NCc1ccc(C(C)(C)C)cc1 | 106% | 
CCCCCCCC/C=C\CCCCCCCC(=O)Nc1ccc(O)cc1 | 247% | 
CCCCCCCC/C=C\CCCCCCCC(=O)NC1CCCC1 | 218% | 
CCCCCCCC/C=C\CCCCCCCC(=O)NCc1ccc(C(F)(F)F)cc1 | 92% | 
CCCCCCCC/C=C\CCCCCCCC(=O)Nc1ccc(Oc2ccccc2)cc1 | 145% | 
CCCCCCCC/C=C\CCCCCCCC(=O)Nc1ccc(C(C)(C)C)cc1 | 68% | 
CCCCCCCC/C=C\CCCCCCCC(=O)Nc1ccc(C(C)=O)cc1 | 241% | Activity [2]: Active; Activity [3]: Non-Toxic; Activity [4]: Active
CCCCCCCC/C=C\CCCCCCCC(=O)NCCCC | 138% | 
CCCCCCCC/C=C\CCCCCCCC(=O)N[C@@H](C)c1ccccc1 | 195% | 
CCCCCCCC/C=C\CCCCCCCC(=O)NCc1ccccc1C | 107% | 
CCCCCCCC/C=C\CCCCCCCC(=O)NCc1cccc(C)c1 | 183% | 
CCCCCCCC/C=C\CCCCCCCC(=O)NC1CCCCC1 | 204% | 
CCCCCCCC/C=C\CCCCCCCC(=O)NC1CCCCCC1 | 136% | 
CCCCCCCC/C=C\CCCCCCCC(=O)NCc1ccccc1 | 208% | 
CCCCC/C=C\C/C=C\C/C=C\C/C=C\CCCC(=O)Nc1ccc(O)cc1 | 219% | Activity [2]: Active; Activity [3]: Toxic; Activity ([4]; DDE = dose-dependent effect): Dde
CCCCCCCC/C=C\CCCCCCCC(=O)NCc1ccc(Cl)cc1 | 138% | 
CCCCCCCC/C=C\CCCCCCCC(=O)NC1CCCCCCC1 | 148% | 
CCCCCCCC/C=C\CCCCCCCC(=O)NCCC | 154% | Activity [2]: Active; Activity [3]: Toxic; Activity [4]: Active
CCCCCCCC/C=C\CCCCCCCC(=O)Nc1ccccc1 | 159% | 
CCCCCCCC/C=C\CCCCCCCC(=O)NCC(C)C | 139% | 
CCCCCCCC/C=C\CCCCCCCC(=O)Nc1ccc(Cl)cc1 | 144% | 
CCCCCCCC/C=C\CCCCCCCC(=O)NCc1ccc(O)cc1 | 361% | Activity [2]: Active; Activity [3]: Toxic; Activity [4]: Active
CCCCCCCC/C=C\CCCCCCCC(=O)N[C@H]1CC[C@H](C)CC1 | 118% | 
CCCCCCCC/C=C\CCCCCCCC(=O)NCc1ccc(C)cc1 | 167% | 
CCCCCCCC/C=C\CCCCCCCC(=O)N[C@H](C)c1ccccc1 | 225% | 
CCCCCCCC/C=C\CCCCCCCC(=O)NC1CCC1 | 202% | 
CCCCCCCC/C=C\CCCCCCCC(=O)NCCCCC | 124% | 
CCCCCCCC/C=C\CCCCCCCC(=O)NCc1ccc(OC)cc1 | 116% | 
